These results are taken from ChEMBL document CHEMBL4513216, “Probing the Open Global Health Chemical Diversity Library for Multistage-Active Starting Points for Next-Generation Antimalarials” (ACS Infect Dis, 2020).

Molecules are shown by their SMILES.

The series can be described thus: Toxicity liver stage against HepG2, at 10uM. It is filed as cell-based. Set-up: test concentration 10 uM, cell line HepG2-A16-CD81EGFP. The settings on record: human, HepG2-A16-CD81EGFP cells; read-out: INHIBITION
The gist of the method:
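Uninfected HepG2-A16-CD81EGFP cells, 3 × 10^3 per well, 1536-well, plated on prespotted compound at 10 μM final, parasite-free screening media added to match infected plates; puromycin 10 μM positive, DMSO 0.5% negative; run in parallel with 48 h PbLuc assay at 37 °C, 5% CO2; viability by CellTiter-Glo luminescence, normalized to controls.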

In the case of `CC(C)NC(=O)C(NC(=O)N1CCN(c2ccc(Cl)cc2)CC1)C(C)C` (stereo unspecified), the cytotoxicity at 10 µM stood at 5.69%.
The same measure for `Cc1ccc(C(=O)N2CC[C@H](Oc3cccnc3C)[C@@H](O)CC2)s1`: -5.58%.
On to `CCNc1ncc(C(=O)NC2CCSC2)cn1` (stereo unspecified), for which the cytotoxicity at 10 µM is -8.85%.
The same measure for `CN1CC(=O)N(c2ccsc2)CC12CCN(C(=O)CC1CCCC1)C2` (stereo unspecified): -77.3%; for `Cc1ccc(F)c(S(=O)(=O)Nc2cn(C)cc(Br)c2=O)c1`: -7.73%; for `CNc1nc(N2CCC3(CCCNC3=O)C2)nc2c1CCC2` (stereo unspecified): -4.95%.
The same measure for `CNc1nc(CNC(=O)Nc2cccc(COCCOC(C)C)c2)cs1`: 8.77%.
For `O=C(CCN1CCOC(C(F)(F)F)C1)NCc1ccccc1Cl` (stereo unspecified), the cytotoxicity at 10 µM is -3.13%.
The same measure for `CCOc1ccc(C(F)(F)F)cc1NCc1nc(C)c(C)o1`: -45.3%; for `Cc1nc(-c2ccccc2)n(CC(=O)NCC(C)C)n1`: -2.97%.
The figure for `Cc1ccc(C(=O)N2CCC(Oc3cccc(C)c3C)CC2)c(=O)[nH]1` is -6.48%; for `COC(=O)c1ccccc1S(=O)(=O)NC(=O)c1cccc2c1OCCO2` it is -12.5%.
The figure for `CN1CC2(CCN(C(=O)c3cccc(-n4cccn4)c3)CC2)OC1=O` is 4.5%; for `CNC(=O)Cc1noc(-c2cc3c(s2)CCCCCC3)n1` it is 3.76%; for `O=C(CSc1ccccc1)N1CCC(N2CCCCC2=O)CC1` it is 11.2%.
`CN(Cc1csc(-c2ccccc2)n1)C(=O)CCNS(C)(=O)=O`: the cytotoxicity at 10 µM came to 0.571%.
The figure for `CNC(=O)[C@H]1C[C@H]2CN(C(=O)NC(C)C)C[C@@H]1O2` is -99.8%.
The figure for `CN1CCCN(C(=O)NCCNc2ncccn2)CC1` is -16.7%; for `Cc1nc(COc2ccc(N(C)S(C)(=O)=O)cc2)sc1C` it is -2.75%.
The figure for `CCNC(=O)N1CCN(C(=O)c2cc(Cl)cc3cccnc23)CC1` is -9.62%; for `Cc1cc(NCCNc2ccc(C#N)cn2)nc(C)n1` it is 4.42%.
For `Cc1nc(Nc2ncccn2)cc(C2CCCN2C(C)C)n1` (stereo unspecified), the cytotoxicity at 10 µM was -17.3%.
With `Cc1noc(C)c1CN1C[C@@H](C(=O)O)[C@H](c2ccccn2)C1`, the cytotoxicity at 10 µM was -6.9%.
The same measure for `Cc1nn(CC(=O)O)c(C)c1NS(=O)(=O)c1cccc2ccccc12`: -8.52%.
`Cn1cc(C2CCCN2C(=O)c2ccc(Br)o2)cn1` (stereo unspecified): the cytotoxicity at 10 µM is -3.32%.
`CN(C)c1ncc(-c2c(-c3ccccc3)ncn2C(CO)C(=O)O)cn1` (stereo unspecified): the cytotoxicity at 10 µM amounted to 0.471%.
For the compound `O=C1CC[C@@H]2[C@@H](CCN2C(=O)c2ccsc2)N1Cc1ccncc1`, the cytotoxicity at 10 µM is -71.5%.
The same measure for `CNC(=O)c1ccc(C(=O)N2CCCC(n3nc(C)cc3C)C2)cn1` (stereo unspecified): -5.61%; for `Cc1oc(C)c(C(=O)Nc2ccccn2)c1C`: -9.78%; for `COc1ccccc1Oc1ncccc1CNC(=O)[C@@H](C)NC(C)=O`: -2.61%.
Turning to `CN(C)Cc1cc(=O)n2c(n1)CN(C(=O)Cc1cccs1)CCC2`, the cytotoxicity at 10 µM is -2.8%.
The same measure for `CCN1CC(COC(=O)c2cc(Br)ccc2F)CC1=O` (stereo unspecified): 5.09%; for `CCOC(=O)CC1CCCCN1C(=O)c1cccc2ccnn12` (stereo unspecified): -105%.
The same measure for `OC(CNCCn1cccn1)COc1ccc(Br)cc1` (stereo unspecified): -8.03%; for `Cc1nnc(C2CCN(c3ccccc3)CC2)o1`: 8.84%.
As to `O=C(C1CCS(=O)(=O)CC1)N1CCC(c2ccc(F)cc2)C1` (stereo unspecified), the cytotoxicity at 10 µM was -60.1%.
The same measure for `Cc1ccc(C(=O)NCc2cccnc2N(C)C)o1`: -6.86%.
The same measure for `O=C(Nc1ccccc1)C1CCCN(c2cc(-n3cncn3)ncn2)C1` (stereo unspecified): -2.1%.
The same measure for `O=C1CC[C@H]2[C@H](CCN2C(=O)C2CCOCC2)N1Cc1ccncc1`: -2.7%; for `OCc1ccccc1CNCC1CNc2ccnn2C1` (stereo unspecified): -11.9%; for `CN(Cc1ccccn1)C(=O)CNC(=O)N1CCc2ccccc2C1`: 2.8%.
As to `CCN(Cc1ccccc1Cl)Cn1nc(C)c2c(C)onc2c1=O`, the cytotoxicity at 10 µM was -2.34%.
As for `CCc1noc(C(C)N2CCN(S(=O)(=O)N3CCCC3)CC2)n1` (stereo unspecified), the cytotoxicity at 10 µM was -0.252%.
Regarding `CC(C)CN1CCC(NC(=O)c2ccc(Cl)cc2Cl)CC1`, the cytotoxicity at 10 µM is -8.33%.
The figure for `O=C(C1CC1)N1C[C@@H](F)[C@@H](OCc2nc3ccccc3o2)C1` is -1.94%; for `COc1ccc(-c2nnc(CNCCn3cccn3)o2)cc1` it is -14.5%; for `COC(=O)c1cccc(C(=O)N2CCN(c3cc(Cl)ccc3C)CC2)n1` it is 81.2%.
The figure for `Cc1ccc(CN2CCc3onc(C(=O)Nc4cccnc4)c3C2)o1` is 5.15%; for `CCc1noc(CN2CCCC2C(=O)OCc2ccccc2)n1` (stereo unspecified) it is -1.57%.
The same measure for `COc1ccccc1CC(=O)N1CCC(NCc2ccc(C)o2)CC1`: -5.28%; for `O=C(Nc1ccccc1)N1C[C@@H]2C[C@H](C(=O)N3CCOCC3)[C@H](C1)O2`: 7.53%.
`Cc1nc(C2CCN(C(=O)CO)CC2)cc(N2CCOCC2)n1`: the cytotoxicity at 10 µM is -12.2%.
The figure for `Cc1occc1C(=O)NCC(=O)N1CCCC(c2ccccc2)CC1` (stereo unspecified) is 6.35%; for `CC(C)c1ccc(O)c(C(=O)NCc2nncn2C)c1` it is -3%; for `O=C(NCCCSc1ccc(F)cc1)C1CCc2cn[nH]c2C1` (stereo unspecified) it is -3.65%.
The same measure for `CCOc1ccc(NC(=O)c2[nH]c(C)cc2C)cc1CO`: 21.3%; for `CC(=O)N1CCN(CCCSCc2ccccc2)CC1`: 1.64%; for `COCCNC(=O)Nc1ccc(-c2nc(C(C)C)no2)cc1`: 0.0793%.
The same measure for `COC[C@H]1CN(CC2CC2)C(=O)[C@@H]2CCN(Cc3ccoc3)CC[C@H]12`: -2.05%.
On to `COCCCN1CCCN(C(C)c2nc(C3CC3)no2)CC1` (stereo unspecified), for which the cytotoxicity at 10 µM is -8.77%.
The same measure for `CC(=O)N1CCc2nc(C3CCN(C(=O)c4ccccc4)C3)ncc2C1` (stereo unspecified): -4.76%; for `Cc1cccc(C(C(=O)NCCn2cccc2)N(C)C)c1` (stereo unspecified): -9.12%; for `O=C(CO)N1C[C@H]2CN(Cc3cccc(F)c3)C(=O)[C@H]2C1`: -82.3%.
Regarding `O=C(Cc1ccccc1)NCc1ncc(-c2ccccc2C(=O)O)cn1`, the cytotoxicity at 10 µM was -1.89%.
The same measure for `O=C(COc1ccccc1Cl)N1CCCC(n2ccnc2)C1` (stereo unspecified): -21.9%; for `Cc1noc(-c2ccc(N3CCCC(C(N)=O)C3)nc2)n1` (stereo unspecified): 9.36%.
The figure for `Cc1cc(C)c2nc(CNCCNS(C)(=O)=O)cc(O)c2c1` is 0.145%.
The same measure for `COC1CCN(S(=O)(=O)N2CCCC(c3cccc(C(=O)O)c3)C2)CC1` (stereo unspecified): 1.83%.
Consider `c1ccc(O[C@H]2CO[C@@]3(CCN(Cc4ccc5c(c4)OCO5)C3)C2)nc1`, for which the cytotoxicity at 10 µM is -76.4%.
The figure for `COCCC(Cc1cccc(Br)c1)C(=O)O` (stereo unspecified) is 9.21%.
The same measure for `CN(C)C1CCC2(CCN(Cc3cccnc3)CC2)c2ccccc21` (stereo unspecified): 3.15%.
